A short description of this data set: Toxicity liver stage against HepG2, at 10uM. The settings on record: human, HepG2-A16-CD81EGFP cells; read-out: INHIBITION
The class given is cell-based. Also noted: test concentration 10 uM, cell line HepG2-A16-CD81EGFP. Put shortly: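 Uninfected HepG2-A16-CD81EGFP cells, 3 × 10^3 per well, 1536-well, plated on prespotted compound at 10 μM final, parasite-free screening media added to match infected plates; puromycin 10 μM positive, DMSO 0.5% negative; run in parallel with 48 h PbLuc assay at 37 °C, 5% CO2; viability by CellTiter-Glo luminescence, normalized to controls.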

Take `COCCNC(=O)[C@H]1C[C@@H]2CCN(Cc3nccs3)C[C@H]2O1`: the cytotoxicity at 10 µM was -68.2%. As for `Cc1nccn1CC1CCCN(C(=O)c2cnn(C)c2)C1` (configuration not stated), the figure is -6.44%; as for `COCC1CC2(CCN(Cc3ccc(C)o3)CC2)CN1C(C)C` (configuration not stated), -2.42%; as for `Nc1nccnc1C1CN(C(=O)c2ccnnc2)CCO1` (configuration not stated), 9.48%. As for `CN(CCCc1nccn1C)C(=O)C1CCN(C(=O)C2CCCC2)CC1`, the figure is -15.3%; as for `COc1ccc(-c2cc3nn(CC(N)=O)c(=O)n3c(C)n2)cc1`, -5.29%. `O=C([C@@H]1CC[C@@H]2[C@@H](CCN2Cc2ccoc2)O1)N1CCCC1`: the cytotoxicity at 10 µM is -10.2%.

Turning to `Cn1ccnc1C(=O)N1CCC2(CCN2c2ncccn2)C1` (configuration not stated), the cytotoxicity at 10 µM is -0.736%. As for `COc1ccc(C)cc1CCNS(=O)(=O)c1ccc2c(c1)CCC(=O)N2`, the figure is -45.5%; as for `CN1C(=O)CN(C(=O)c2ccc(=O)n(C)c2)c2ccccc21`, -6.67%; as for `COc1ccc2[nH]c(=O)c(CN(C)C(C)c3ccccn3)cc2c1` (configuration not stated), 2.76%. As for `CCn1nc(C)c(CN(Cc2ccccn2)Cc2ccccc2Cl)c1C`, the figure is 5.17%; as for `O=C(c1sccc1C1CC1)N1CCCN(Cc2cscn2)CC1`, -14.7%; as for `Cc1c(C(=O)N2CCOCC2)nnn1-c1ccc2ncccc2c1`, -4.87%. Regarding `CC(C)c1nccc(CN2CCCC(O)(CN3CCCC3)C2)n1` (configuration not stated), the cytotoxicity at 10 µM was -0.413%.

`Cc1ccc(CC(=O)N(C)CC2(O)CCN(c3ccccn3)C2)s1` (configuration not stated): the cytotoxicity at 10 µM is -10.4%. As for `N#CC1CCCN(c2nc(-c3ccccc3)nc3c2CCNCC3)C1` (configuration not stated), the figure is -0.468%; as for `CCOC(=O)N1CCN(c2nc(N)c3ccccc3n2)CC1`, -5.52%; as for `CCCc1n[nH]c(C2CN(CCCS(=O)(=O)N(C)C)CCO2)n1` (configuration not stated), -11.9%. As for `CC(NCc1cc2cc(F)ccc2o1)c1nnc2n1CCCC2` (configuration not stated), the figure is -7.93%. As for `CCc1ccccc1OC1CN(C(=O)CN(C)Cc2ccncc2)C1`, the figure is -4.55%. As to `CCOC(=O)c1sc2ccsc2c1CNC(=O)CC`, the cytotoxicity at 10 µM was -5.7%. As for `c1csc(CN2CCn3c(Cn4cncn4)cnc3C2)n1`, the figure is -5.97%; as for `CCN1CCN(C(=O)C2CCOC2)c2ccccc21` (configuration not stated), 2.54%; as for `Cc1cccc(NC(=O)C(C)Oc2ccc3c(c2)OCO3)n1` (configuration not stated), -9.25%. `COc1cc(N2CCC3(CC2)CC(N2CCOCC2)CO3)ncn1` (configuration not stated): the cytotoxicity at 10 µM turned out to be 3.44%. As for `CCc1nc(CN2CCCN(C(=O)COC(C)C)CC2)cs1`, the figure is -15%. As for `CC(C)c1nn(C)c(N2CCOCC2)c1CNC(C)c1cccs1` (configuration not stated), the figure is -5.06%; as for `Cc1cc(NC(=O)NCCO)nn1-c1ccc(Cl)cc1Cl`, -136%; as for `Cc1ccsc1CNC(=O)N1CCC(Cc2cnn(C)c2)C1` (configuration not stated), -6.6%. As for `COc1ncccc1C(=O)N1CC[C@H]2C[C@@H](c3noc(C)n3)O[C@@H]2C1`, the figure is 4.76%; as for `CCNC(=O)CN1CCCC(c2ccc(C(=O)O)cc2)C1` (configuration not stated), 8.57%; as for `O=C(NCCCn1ccnc1)N1CCCC1c1cccs1` (configuration not stated), -8.31%. Turning to `Cn1nnnc1SCC1(O)CCCCC1`, the cytotoxicity at 10 µM came out at 1.06%. As for `Cc1ncsc1CCN1CCN(C(=O)c2ccc(=O)[nH]c2)CC1`, the figure is 4.38%; as for `O=C(C1CCOCC1)N1CCc2ncnc(-c3ccc(F)cc3)c2CC1`, -6.28%; as for `CC(C)OC[C@H]1CCC[C@]12CN(S(=O)(=O)c1cn(C)cn1)CCO2`, 5.19%. For `Cc1ocnc1C(=O)N1CC[C@@H](O)[C@@H](O)[C@H](N2CCC(F)(F)CC2)C1`, the cytotoxicity at 10 µM was 4.86%. As for `Cc1cnn(CC2CCCN2C(=O)c2cc3ccccc3[nH]2)c1` (configuration not stated), the figure is -0.433%; as for `CC(C)C(=O)Nc1ncn(Cc2cccc(Br)c2)n1`, -9.95%; as for `NCc1cnc(Nc2ccccc2)nc1`, 8.55%.

Take `O=C([C@H]1C[C@@H]2CCN(c3cccc(F)c3)C[C@H]2O1)N1CCCC1`: the cytotoxicity at 10 µM is 1.99%. As for `Cc1nc(-c2ccc(Cl)s2)sc1C(=O)N(C)CC(N)=O`, the figure is -7.08%.

Consider `CC(C)c1ccc(OCCC(=O)NCCC(=O)N(C)C)cc1`, for which the cytotoxicity at 10 µM is -4.37%.

As for `CN(C)CC1CN(Cc2ccc3c(c2)OCO3)Cc2nccn2C1` (configuration not stated), the cytotoxicity at 10 µM is -0.362%. As for `Cc1ncnc2c1CCN(CC1CCOC1)CC2` (configuration not stated), the figure is -67.2%; as for `CO[C@H]1C[C@@H](O)C12CCN(C(=O)c1cccc(CCC(C)(C)O)c1)CC2`, 2.74%; as for `OCC1(CCOc2ccccc2)CCN(c2ccc(Cl)cn2)CC1`, -43.4%. With `O=C(NCc1ccccn1)NC1CCCN(c2ncccn2)C1` (configuration not stated), the cytotoxicity at 10 µM is 6.21%.

For `CC(C)CC(CO)NC(=O)NCc1csc(N(C)C)n1` (configuration not stated), the cytotoxicity at 10 µM amounted to 6.07%.

As to `Cc1ncc(CNC(=O)c2oc3ccccc3c2CN(C)C)s1`, the cytotoxicity at 10 µM stood at 13.5%. As for `CC(C)CN1CCc2c(CN(C)Cc3ccco3)cncc2C1`, the figure is 8.1%; as for `CC(C)c1nn(C)c(N(C)C)c1CNC1CCCCNC1=O` (configuration not stated), 2.91%. As for `Cc1cnc2n1CCN(C)C21CCN(CC2CC2)CC1`, the figure is 7.34%; as for `O=C(C(CNCc1cccs1)c1ccccc1)N1CCOCC1` (configuration not stated), 0.142%; as for `CN1CCC(c2n[nH]c(=O)n2CC2CCCCC2)CC1`, -45.2%. As for `c1ccc(-c2nc(CN3CCOC(Cn4cccn4)C3)co2)cc1` (configuration not stated), the figure is 0.724%. Take `Cc1ccc(CNc2ccn(CCC(N)=O)n2)c(Br)c1`: the cytotoxicity at 10 µM is -1.65%.

In the case of `Cn1cccc1C(=O)NCc1cn2c(n1)CN(CC1CCOC1)CC2` (configuration not stated), the cytotoxicity at 10 µM is -99.7%. As for `O=C(C1=CCCC1)N1C[C@@H]2COC[C@]2(COCC2CC2)C1`, the cytotoxicity at 10 µM was -96.2%. As for `CCn1nc2c(cc1=O)CN(CC(=O)Nc1nccs1)CC2`, the figure is -4.74%; as for `Cc1cc(C[C@@H]2CCC[C@H]2NCc2cccc(F)c2F)on1`, -0.474%; as for `O=C(Cn1cccnc1=O)NCC1Cc2ccccc2O1` (configuration not stated), -4.62%. As for `CC(C)Oc1cccc(-c2nc3c([nH]2)CCCNC3=O)c1`, the figure is 27.3%; as for `CC(NC(=O)c1cccc(CN2CCN(C)CC2)c1)c1nccs1` (configuration not stated), -4.28%; as for `CC(=O)Nc1nc2c(s1)C(C)(C)Nc1ccccc1S2`, -7.08%. On to `Cc1noc(NC(=O)c2ccccc2)n1`, for which the cytotoxicity at 10 µM was -0.269%. As for `CC(C)c1nc(CN(C)C2CCCN(c3cccnn3)C2)no1` (configuration not stated), the figure is -9.92%. Regarding `CN(C)C(=O)N1C[C@@H]2CC[C@H]1CN(C1Cc3ccccc3C1)C2`, the cytotoxicity at 10 µM is -0.581%. As for `Cc1nnc(CN2CCN(C)C3(CCC(=O)N(CCO)CC3)C2)s1` (configuration not stated), the figure is -14.9%; as for `CC(NC(=O)c1ccc(C(N)=O)cc1)c1cccc(N2CCOC2=O)c1` (configuration not stated), -2.83%; as for `CS(=O)(=O)CCCNC1(c2ccc(Br)cc2)CCC1`, -0.0862%. Turning to `CSCC[C@@H](CO)NC(=O)c1sc(-c2ccccc2Cl)nc1C`, the cytotoxicity at 10 µM was 14.3%. As for `CC(=O)N1CCCC2(CN(Cc3ccc(F)cc3)CCO2)C1` (configuration not stated), the cytotoxicity at 10 µM came to 0.283%. As for `Cc1nc(C2CCCN2C(=O)c2ccc(N(C)C)nn2)no1` (configuration not stated), the figure is -12.9%. Consider `CCNC(=O)CNC(=O)Nc1cccc(Cl)c1SC(F)F`, for which the cytotoxicity at 10 µM is -1.76%. As for `O=C(CCn1cnc2cc(F)c(F)cc21)N1CCN2CCCCC2C1` (configuration not stated), the figure is -12.3%; as for `Cc1nc(-c2ccc(S(=O)(=O)N3CCOCC3)cc2)co1`, -9.52%; as for `Cc1ncc(C)c(N2CCC(Cc3ccc(Cl)cc3)(C(=O)O)CC2)n1`, -6.28%.

`N#Cc1cc2n(n1)CCN(C(=O)CCc1c[nH]c3ccccc13)C2`: the cytotoxicity at 10 µM was -9.64%. As for `CC(C)C(=O)NC1CCCN(C(=O)c2cc(Cl)ccc2O)C1` (configuration not stated), the figure is -11.4%; as for `CCN1CCC2(CC1)C(=O)N(c1ccc(C)nc1)CCN2CC(C)C`, 16.4%. As for `CCOC(=O)[C@]12CCCN(Cc3cccs3)C[C@H]1CN(C(C)=O)C2`, the figure is 4.13%; as for `CC(C)OCCCNC(=O)NC(C)c1ccc(-n2cncn2)cc1` (configuration not stated), -5.32%.

Take `CC(C)Cc1ncc2c(n1)CN(c1cc(NCCO)nc(N)n1)C2`: the cytotoxicity at 10 µM was -2.68%.

`CCN(C(=O)C1CC1)C(c1cccnc1)c1ccc2c(c1)CCO2` (configuration not stated): the cytotoxicity at 10 µM was determined as 1.46%. As for `CC(C)CCC(=O)Nc1ncn(CC(=O)N2CCCCCC2)n1`, the figure is 1.17%. As for `CCn1ccc(C(=O)N(C)Cc2cnn(-c3cccc(OC)c3)c2)n1`, the figure is 6.26%; as for `CC[C@@H]1N(Cc2nccs2)CCC[C@]12CCC(=O)N2CCOC`, 2.49%. As for `O=C1CN(c2ccc(CNC(=O)NCC3CCOC3)cc2)CCN1` (configuration not stated), the figure is -1.96%. Regarding `COC1C[C@@H]2CN(C(=O)c3[nH]nc4c3CCCC4)C[C@@H]2C1` (some centres not stated), the cytotoxicity at 10 µM came out at 0.0252%. As for `c1ccc(-c2nnc3ccc(N4CCC5(CCOC5)C4)nn23)cc1` (configuration not stated), the figure is 7.12%; as for `CCCC(NC(=O)NCc1cccc(N(C)C)n1)c1ccccn1` (configuration not stated), 19.8%; as for `Cc1n[nH]cc1CNCC(c1cccc(F)c1)N(C)C` (configuration not stated), -0.0972%. As for `NC(=O)CN1CCC(c2cccc(Oc3ccccc3)n2)CC1`, the figure is -4.72%.

For the compound `Cc1nnsc1CN(C)C(=O)CN1CC2(CCNCC2)OC1=O`, the cytotoxicity at 10 µM was 11.4%. As for `Cc1noc(CS(=O)(=O)c2cc(F)ccc2F)n1`, the figure is -0.23%.
